# Measured values reported in ChEMBL document CHEMBL5252513, “Identification of a Benzoisoxazoloazepine Inhibitor (CPI-0610) of the Bromodomain and Extra-Terminal (BET) Family as a Candidate for Human Clinical Trials” (J Med Chem, 2016).
# Columns and labels:
# [1] = Toxicity in dog assessed as degeneration of testicular seminiferous epithelium at 2 to 6 mg/kg,po QD consecutive for 14 days followed by 2 weeks recovery period; assay type: organism-based, Canis lupus familiaris; details: in vivo, 336 h, dose 2-6 mg/kg, time 14 day
# In short: (§1)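 Oral suspension given once daily for 14 consecutive days (rat 2, 6, 20 mg/kg; dog 2, 4, 6 mg/kg) in dose range-finding and GLP repeat-dose studies, GLP arms with an added 2-week recovery period; histopathology and clinical pathology findings recorded.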
# [2] = Toxicity in rat assessed as GI mucosal erosion at 2 to 20 mg/kg,po QD consecutive for 14 days followed by 2 weeks recovery period; assay type: organism-based; details: in vivo, 336 h, dose 2-20 mg/kg, time 14 day; in short: as §1
# [3] = Protein binding in mouse plasma; assay type: ADME, cell-free; details: read-out: PPB (converted)
# [4] = Clearance in rat assessed as liver blood flow at 1 mg/kg,iv; assay type: ADME, organism-based; details: in vivo
# MV4-11 [5] = test: Antitumor activity against human MV4-11 cells xenografted in BALB/c mouse assessed as tumor growth inhibition at 60 mg/kg,po QD for 28 days; assay type: functional; details: MV4-11, 672 h, time 28 day, read-out: TGI
# In short: (§2)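 Single-agent efficacy in MV-4-11 AML mouse xenograft. Tumor volume (mm3) and percent body-weight change were tracked over the treatment days.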
# [6] = Toxicity against BALB/c mouse plasma xenografted with human MV4-11 cells assessed as body weight loss at 30 mg/kg,po BID for 28 days; assay type: organism-based; details: in vivo, 672 h, time 28 day
# In short: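 Body weight change (%) followed in MV-4-11 AML mouse xenograft during 28 days of oral single-agent dosing (30 mg/kg once or twice daily, 60 mg/kg once daily), vehicle PO BID as control.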
# [7] = Toxicity against BALB/c mouse plasma xenografted with human MV4-11 cells assessed as body weight loss at 10 mg/kg,sc BID in presence of doxorubicin at 2 mg/kg,iv BIW for 28 days; assay type: organism-based; details: in vivo, 672 h, time 28 day
# In short: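 MV-4-11 acute myeloid leukemia mouse xenograft; BET inhibitor given subcutaneously 10 mg/kg twice daily, doxorubicin 2 mg/kg IV twice weekly, alone or combined, for 28 days; body weight change (%) tracked over treatment against vehicle.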
# [8] = Tmax in rat at 5 mg/kg,po; assay type: ADME, organism-based; details: in vivo
# [9] = Protein binding in dog plasma; assay type: ADME, cell-free, Canis lupus familiaris; details: read-out: PPB (converted)
# [10] = Toxicity in dog assessed as lymphoid depletion at 2 to 6 mg/kg,po QD consecutive for 14 days followed by 2 weeks recovery period; assay type: organism-based, Canis lupus familiaris; details: in vivo, 336 h, dose 2-6 mg/kg, time 14 day; in short: as §1
# [11] = Toxicity in dog assessed as hypocellularity of bone marrow with associated anemia and thrombocytopenia at 2 to 6 mg/kg,po QD consecutive for 14 days followed by 2 weeks recovery period; assay type: organism-based, Canis lupus familiaris; details: in vivo, 336 h, dose 2-6 mg/kg, time 14 day; in short: as §1
# [12] = AUC (0 to 24 hrs) in human patient with progression lymphoma at 300 mg,po QD and measured after 24 hrs; assay type: ADME; parameters: time 24 hrs, dose 300 mg, route po; details: in vivo
# In short: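 Phase I trial in patients with hematologic malignancies, oral dosing once daily with escalating cohorts; values are from the 300 mg dose on day 14. AUC0-24 was taken as exposure over 24 h. Apparent clearance was calculated as Dose/AUC0-24.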
# [13] = Volume of distribution at steady state in rat at 1 mg/kg,iv; assay type: ADME, organism-based; details: in vivo, read-out: Vdss
# [14] = AUC (0 to infinity) in mouse at 30 mg/kg,po; assay type: ADME, organism-based; parameters: dose 30 mg/kg, route po; details: in vivo
# CREB-binding protein = CREB-binding protein (Homo sapiens, UniProt Q92793); test: Displacement of biotinylated JQ1 from CBP bromodomain (unknown origin) incubated for 20 mins by AlphaLISA assay
# [15] = target: Bromodomain-containing protein 8 (Homo sapiens, UniProt Q9H0E9); test: Displacement of biotinylated JQ1 from BRD8 bromodomain (unknown origin) incubated for 20 mins by AlphaLISA assay
# [16] = Oral bioavailability in rat at 5 mg/kg; assay type: ADME, organism-based; details: in vivo
# [17] = Volume of distribution at steady state in dog at 0.5 mg/kg,iv; assay type: ADME, organism-based, Canis lupus familiaris; details: in vivo, read-out: Vdss
# [18] = Initial plasma concentration in human patient with progression lymphoma at 300 mg,po QD and measured after 24 hrs; assay type: ADME; details: read-out: C0
# In short: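 Trough plasma concentration taken as concentration at 24 h after oral dosing, 300 mg cohort, patients with hematologic malignancies.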
# [19] = AUC (0 to infinity) in mouse at 10 mg/kg,sc; assay type: ADME, organism-based; parameters: dose 10 mg/kg, route sc; details: in vivo
# [20] = Cmax in dog at 2.5 mg/kg,po; assay type: ADME, organism-based, Canis lupus familiaris; parameters: dose 2.5 mg/kg, route po; details: in vivo
# [21] = Toxicity in rat assessed as GI mucosal atrophy at 2 to 20 mg/kg,po QD consecutive for 14 days followed by 2 weeks recovery period; assay type: organism-based; details: in vivo, 336 h, dose 2-20 mg/kg, time 14 day; in short: as §1
# [22] = Toxicity in rat assessed as lymphoid depletion at 2 to 20 mg/kg,po QD consecutive for 14 days followed by 2 weeks recovery period; assay type: organism-based; details: in vivo, 336 h, dose 2-20 mg/kg, time 14 day; in short: as §1
# MV4-11 [23] = test: Antitumor activity against human MV4-11 cells xenografted in BALB/c mouse assessed as tumor growth inhibition at 30 mg/kg,po BID for 28 days; assay type: functional; details: MV4-11, 672 h, time 28 day, read-out: TGI; in short: as §2
# [24] = target: T1, Transcription intermediary factor 1-alpha (Homo sapiens, UniProt O15164); test: Displacement of biotinylated JQ1 from TRIM24 bromodomain (unknown origin) incubated for 20 mins by AlphaLISA assay
# T1 sequence (O15164 whole entry): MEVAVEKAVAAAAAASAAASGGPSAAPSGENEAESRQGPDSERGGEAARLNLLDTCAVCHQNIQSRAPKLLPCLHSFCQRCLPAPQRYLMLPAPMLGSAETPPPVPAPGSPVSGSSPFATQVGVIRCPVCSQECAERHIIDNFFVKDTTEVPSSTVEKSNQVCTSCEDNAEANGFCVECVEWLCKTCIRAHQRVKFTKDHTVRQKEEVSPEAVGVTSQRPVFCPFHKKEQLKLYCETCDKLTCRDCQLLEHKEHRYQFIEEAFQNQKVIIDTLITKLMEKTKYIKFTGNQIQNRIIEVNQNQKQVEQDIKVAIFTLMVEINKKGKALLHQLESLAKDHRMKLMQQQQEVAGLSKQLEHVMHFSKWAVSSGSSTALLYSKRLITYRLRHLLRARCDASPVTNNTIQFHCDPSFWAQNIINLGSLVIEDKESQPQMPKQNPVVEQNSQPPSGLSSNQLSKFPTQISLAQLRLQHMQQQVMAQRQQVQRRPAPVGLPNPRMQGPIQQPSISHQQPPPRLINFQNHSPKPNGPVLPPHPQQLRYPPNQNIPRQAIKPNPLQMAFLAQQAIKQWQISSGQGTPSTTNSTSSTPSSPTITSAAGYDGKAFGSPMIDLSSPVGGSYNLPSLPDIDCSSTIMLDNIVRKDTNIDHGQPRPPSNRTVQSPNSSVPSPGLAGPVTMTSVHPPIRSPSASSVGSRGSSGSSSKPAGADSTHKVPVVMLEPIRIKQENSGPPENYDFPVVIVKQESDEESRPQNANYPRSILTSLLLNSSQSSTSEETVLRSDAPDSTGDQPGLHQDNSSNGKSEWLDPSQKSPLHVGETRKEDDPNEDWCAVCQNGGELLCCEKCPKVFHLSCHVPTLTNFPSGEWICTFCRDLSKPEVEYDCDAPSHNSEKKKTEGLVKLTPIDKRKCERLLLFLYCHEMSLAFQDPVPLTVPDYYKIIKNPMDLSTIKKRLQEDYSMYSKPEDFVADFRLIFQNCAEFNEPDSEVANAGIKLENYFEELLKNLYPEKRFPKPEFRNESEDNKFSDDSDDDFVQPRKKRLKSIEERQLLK
# Sequence of Bromodomain-containing protein 8 (Q9H0E9 whole entry): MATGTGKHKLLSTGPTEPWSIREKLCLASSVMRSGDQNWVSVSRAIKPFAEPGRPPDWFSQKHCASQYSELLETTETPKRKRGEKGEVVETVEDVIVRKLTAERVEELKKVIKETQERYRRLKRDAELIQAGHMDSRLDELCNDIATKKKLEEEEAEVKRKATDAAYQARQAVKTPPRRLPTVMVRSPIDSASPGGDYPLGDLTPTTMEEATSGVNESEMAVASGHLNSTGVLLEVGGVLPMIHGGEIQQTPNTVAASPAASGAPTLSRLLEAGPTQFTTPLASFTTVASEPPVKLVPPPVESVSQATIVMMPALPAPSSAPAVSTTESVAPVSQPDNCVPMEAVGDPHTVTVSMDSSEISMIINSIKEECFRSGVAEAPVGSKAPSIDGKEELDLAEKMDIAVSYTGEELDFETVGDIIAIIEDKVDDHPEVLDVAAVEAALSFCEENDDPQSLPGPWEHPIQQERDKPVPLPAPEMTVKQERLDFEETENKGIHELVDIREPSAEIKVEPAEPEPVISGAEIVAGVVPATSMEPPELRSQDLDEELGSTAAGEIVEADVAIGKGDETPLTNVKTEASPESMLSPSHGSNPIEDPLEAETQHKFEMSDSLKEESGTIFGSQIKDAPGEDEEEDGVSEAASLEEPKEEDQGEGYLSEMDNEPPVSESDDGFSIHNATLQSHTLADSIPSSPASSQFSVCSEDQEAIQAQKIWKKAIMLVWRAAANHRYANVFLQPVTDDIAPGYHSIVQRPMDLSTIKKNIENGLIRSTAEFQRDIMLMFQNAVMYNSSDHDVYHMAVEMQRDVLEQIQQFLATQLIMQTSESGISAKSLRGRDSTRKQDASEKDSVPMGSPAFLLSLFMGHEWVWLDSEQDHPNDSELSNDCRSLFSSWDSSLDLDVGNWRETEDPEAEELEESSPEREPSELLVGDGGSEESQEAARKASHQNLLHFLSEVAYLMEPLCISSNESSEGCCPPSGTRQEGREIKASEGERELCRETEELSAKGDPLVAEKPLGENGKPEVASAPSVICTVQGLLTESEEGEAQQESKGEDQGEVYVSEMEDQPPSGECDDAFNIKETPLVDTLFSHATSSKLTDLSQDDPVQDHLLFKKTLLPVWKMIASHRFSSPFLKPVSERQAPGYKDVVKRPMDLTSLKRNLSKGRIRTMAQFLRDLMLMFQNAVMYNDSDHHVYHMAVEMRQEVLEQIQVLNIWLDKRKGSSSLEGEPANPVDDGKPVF
# Sequence of CREB-binding protein (Q92793 whole entry): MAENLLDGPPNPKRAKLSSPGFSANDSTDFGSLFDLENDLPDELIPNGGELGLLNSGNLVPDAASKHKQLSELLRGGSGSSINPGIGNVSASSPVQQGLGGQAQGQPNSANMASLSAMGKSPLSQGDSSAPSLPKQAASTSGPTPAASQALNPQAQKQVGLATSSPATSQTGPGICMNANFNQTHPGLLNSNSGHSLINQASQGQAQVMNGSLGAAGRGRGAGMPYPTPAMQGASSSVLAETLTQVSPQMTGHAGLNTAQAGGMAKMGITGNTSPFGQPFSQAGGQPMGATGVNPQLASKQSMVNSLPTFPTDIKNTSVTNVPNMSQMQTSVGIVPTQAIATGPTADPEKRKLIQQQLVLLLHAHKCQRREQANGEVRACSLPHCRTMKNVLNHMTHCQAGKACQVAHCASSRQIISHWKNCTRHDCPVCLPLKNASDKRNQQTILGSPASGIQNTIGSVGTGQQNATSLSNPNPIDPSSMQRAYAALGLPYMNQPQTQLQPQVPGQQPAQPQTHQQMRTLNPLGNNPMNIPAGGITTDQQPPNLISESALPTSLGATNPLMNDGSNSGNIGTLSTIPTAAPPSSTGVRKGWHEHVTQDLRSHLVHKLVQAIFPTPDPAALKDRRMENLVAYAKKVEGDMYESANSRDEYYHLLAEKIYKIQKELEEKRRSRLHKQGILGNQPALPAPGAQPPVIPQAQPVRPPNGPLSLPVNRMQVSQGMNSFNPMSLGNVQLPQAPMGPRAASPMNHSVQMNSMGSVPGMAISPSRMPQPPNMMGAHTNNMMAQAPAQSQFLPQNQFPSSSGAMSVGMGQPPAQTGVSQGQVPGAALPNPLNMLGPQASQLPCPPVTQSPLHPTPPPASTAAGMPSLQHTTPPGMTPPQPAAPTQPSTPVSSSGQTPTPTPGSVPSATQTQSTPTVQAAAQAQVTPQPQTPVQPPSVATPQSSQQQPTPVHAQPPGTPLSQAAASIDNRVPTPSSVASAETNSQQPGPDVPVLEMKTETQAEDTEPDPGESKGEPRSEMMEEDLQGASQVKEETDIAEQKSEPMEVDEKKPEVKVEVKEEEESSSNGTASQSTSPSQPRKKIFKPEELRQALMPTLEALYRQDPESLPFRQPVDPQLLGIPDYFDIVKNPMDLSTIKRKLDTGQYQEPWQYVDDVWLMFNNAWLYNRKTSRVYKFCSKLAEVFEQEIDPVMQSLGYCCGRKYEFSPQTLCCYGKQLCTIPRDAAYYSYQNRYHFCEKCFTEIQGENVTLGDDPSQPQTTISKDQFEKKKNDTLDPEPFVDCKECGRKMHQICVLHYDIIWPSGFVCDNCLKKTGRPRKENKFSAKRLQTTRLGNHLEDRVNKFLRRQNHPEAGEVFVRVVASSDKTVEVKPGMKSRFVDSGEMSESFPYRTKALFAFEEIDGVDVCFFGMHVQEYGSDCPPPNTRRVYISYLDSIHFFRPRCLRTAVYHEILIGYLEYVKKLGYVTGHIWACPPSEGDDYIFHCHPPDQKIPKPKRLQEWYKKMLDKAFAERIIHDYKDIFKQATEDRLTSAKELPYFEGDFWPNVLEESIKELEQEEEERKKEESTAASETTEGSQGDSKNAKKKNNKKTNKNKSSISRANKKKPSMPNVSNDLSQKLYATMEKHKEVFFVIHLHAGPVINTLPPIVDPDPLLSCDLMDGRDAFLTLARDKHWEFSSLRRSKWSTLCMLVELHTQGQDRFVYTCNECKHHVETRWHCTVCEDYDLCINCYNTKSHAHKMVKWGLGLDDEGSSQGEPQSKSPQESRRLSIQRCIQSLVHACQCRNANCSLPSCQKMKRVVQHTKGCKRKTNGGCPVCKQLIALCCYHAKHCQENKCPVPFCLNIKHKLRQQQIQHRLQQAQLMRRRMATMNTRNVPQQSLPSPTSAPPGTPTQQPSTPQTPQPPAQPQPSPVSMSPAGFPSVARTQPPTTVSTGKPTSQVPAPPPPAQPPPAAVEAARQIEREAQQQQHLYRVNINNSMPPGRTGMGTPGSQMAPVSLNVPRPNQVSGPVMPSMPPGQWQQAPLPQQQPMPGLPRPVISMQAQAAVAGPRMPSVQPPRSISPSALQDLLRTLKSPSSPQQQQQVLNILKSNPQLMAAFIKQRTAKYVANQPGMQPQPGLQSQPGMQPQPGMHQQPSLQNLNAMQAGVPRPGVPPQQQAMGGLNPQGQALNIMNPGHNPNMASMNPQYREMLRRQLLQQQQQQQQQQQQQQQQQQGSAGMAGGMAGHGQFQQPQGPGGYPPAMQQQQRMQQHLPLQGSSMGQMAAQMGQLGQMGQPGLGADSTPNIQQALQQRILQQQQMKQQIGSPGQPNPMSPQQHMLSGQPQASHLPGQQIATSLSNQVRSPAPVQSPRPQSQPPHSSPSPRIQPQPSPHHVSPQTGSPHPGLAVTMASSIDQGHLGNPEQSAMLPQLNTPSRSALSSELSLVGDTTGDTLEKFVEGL
structure (smiles),measurement,setting,value
Cc1noc2c1-c1ccccc1C(c1ccc(Cl)cc1)=N[C@H]2CC(N)=O [PELABRESIB],Activity,[1],Toxic
same,Activity,[2],Toxic
same,fraction unbound,[3],0.03
same,QH,[4],36%
same,inhibition in vivo at 60 mg/kg,MV4-11 [5],74%
same,Activity,[6],Non-Toxic
same,Activity,[7],Non-Toxic
same,Tmax,[8],1.2 h
same,fraction unbound,[9],0.04
same,Activity,[10],Toxic
same,Activity,[11],Toxic
same,AUC at 24 h,[12],49 µM·h
same,Vd,[13],1.3 L/kg
same,AUC(0-inf),[14],101 µM·h
same,IC50,CREB-binding protein,> 20 µM
same,IC50,[15],> 15 µM
same,bioavailability,[16],76%
same,Vd,[17],1.2 L/kg
same,concentration at 24 h,[18],220 nM
same,AUC(0-inf),[19],49 µM·h
same,Cmax,[20],2900 nM
same,Activity,[21],Toxic
same,Activity,[22],Toxic
same,inhibition in vivo at 30 mg/kg,MV4-11 [23],80%
same,IC50,[24],> 20 µM
